Measured values published in paper PMC6176371 (Oncology Letters, 2018).
“Also recorded” adds a separate entry of the source. Like-named read-outs stand apart in the source and are kept apart here. Values belong to the compound of their own block, whether it stands above or below them.

How the values were obtained:
heart tissues = experiment: TUNEL assay of heart tissues; format: in vivo; conditions: male and female Balb/c mice
In short: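 Heart tissue came from the 3-week mouse study: vehicle; test compound 100 mg/kg gavage twice weekly; ADM 20 mg/kg i.p. on day 6; combination. Paraffin sections (4 µm) were stained with an in situ TUNEL kit, and positive cells were counted in three random fields per slide by light microscopy. Percent apoptotic cells was compared by one-way ANOVA with Dunnett's test.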

KB/VCR cells = experiment: cells; format: cell-based; conditions: Homo sapiens, read-out: IC50 ± SD
KB cells = experiment: cells; format: cell-based; conditions: Homo sapiens, read-out: IC50 ± SD
CYP2C8 = biological target: T1, CYP2C8 (Homo sapiens, UniProt P10632); experiment: CYP inhibition in pooled human liver microsomes, CYP2C8; format: biochemical; conditions: CYP2C8, Amodiaquine N-deethylation
T1 sequence (P10632 1-490): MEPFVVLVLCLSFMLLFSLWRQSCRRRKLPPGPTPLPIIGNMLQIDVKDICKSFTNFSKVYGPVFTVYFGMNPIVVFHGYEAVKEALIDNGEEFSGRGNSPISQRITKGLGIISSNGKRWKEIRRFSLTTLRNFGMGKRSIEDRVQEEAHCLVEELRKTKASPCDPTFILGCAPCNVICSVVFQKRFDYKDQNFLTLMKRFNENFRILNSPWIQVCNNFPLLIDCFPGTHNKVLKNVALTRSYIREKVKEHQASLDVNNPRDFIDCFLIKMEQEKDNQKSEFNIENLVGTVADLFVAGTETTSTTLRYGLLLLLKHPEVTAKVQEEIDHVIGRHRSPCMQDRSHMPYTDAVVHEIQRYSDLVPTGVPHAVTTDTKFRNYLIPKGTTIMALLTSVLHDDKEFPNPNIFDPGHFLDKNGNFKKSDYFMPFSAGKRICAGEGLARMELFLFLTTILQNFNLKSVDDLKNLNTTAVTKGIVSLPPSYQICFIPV

Balb/c mice = experiment: Maximum tolerant dosage, single high-dose PPD12; format: in vivo; conditions: 1 g/kg PPD12
In short: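 Single oral gavage of test compound at 1 g/kg to Balb/c mice to assess tolerability of a single high dose.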

CYP2C9 = CYP2C9 (Homo sapiens, UniProt P11712); experiment: CYP inhibition in pooled human liver microsomes, CYP2C9; format: biochemical
[1] = Pharmacokinetic study, oral and i.v. administration; format: in vivo, SD rats
In short: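 Adult male SD rats got a single 10 mg/kg dose by tail-vein injection or oral gavage. Blood was drawn from three rats predose and at 0.083–24 h; plasma was frozen at −80°C. Plasma was deproteinized with methanol containing 250 nM internal standard for LC/MS/MS. PK parameters came from a noncompartmental i.v.-bolus model.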

CYP2D6 = CYP2D6 (Homo sapiens, UniProt P10635); experiment: CYP inhibition in pooled human liver microsomes, CYP2D6; format: biochemical; conditions: CYP2D6, Dextromethorphandextrorphan
CYP2B6 = biological target: T2, CYP2B6 (Homo sapiens, UniProt P20813); experiment: CYP inhibition in pooled human liver microsomes, CYP2B6; format: biochemical; conditions: CYP2B6, Bupropion hydroxylation
T2 sequence (P20813 1-491): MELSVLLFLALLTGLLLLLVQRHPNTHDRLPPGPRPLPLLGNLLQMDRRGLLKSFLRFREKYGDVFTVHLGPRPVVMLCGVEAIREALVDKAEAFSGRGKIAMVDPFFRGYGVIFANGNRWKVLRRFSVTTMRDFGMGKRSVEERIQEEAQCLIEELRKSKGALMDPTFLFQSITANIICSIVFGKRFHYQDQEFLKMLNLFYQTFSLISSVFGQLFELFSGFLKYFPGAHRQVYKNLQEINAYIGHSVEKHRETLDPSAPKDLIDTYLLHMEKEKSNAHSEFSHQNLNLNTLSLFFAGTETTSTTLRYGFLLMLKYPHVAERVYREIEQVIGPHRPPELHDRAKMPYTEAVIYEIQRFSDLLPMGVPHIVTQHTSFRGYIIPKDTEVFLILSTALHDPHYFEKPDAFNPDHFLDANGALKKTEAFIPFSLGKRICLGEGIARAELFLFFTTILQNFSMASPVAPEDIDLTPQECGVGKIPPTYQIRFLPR

CYP3A4 = CYP3A4 (Homo sapiens, UniProt P08684); experiment: CYP inhibition in pooled human liver microsomes, CYP3A4; format: biochemical
CYP2C19 = CYP2C19 (Homo sapiens, UniProt P33261); conditions: CYP2C19, S-mephenytoin4′-hydroxylation, human liver microsomes
CYP1A2 = biological target: T3, CYP1A2 (Homo sapiens, UniProt P05177); experiment: CYP inhibition in pooled human liver microsomes, CYP1A2; format: biochemical
T3 sequence (P05177 1-516): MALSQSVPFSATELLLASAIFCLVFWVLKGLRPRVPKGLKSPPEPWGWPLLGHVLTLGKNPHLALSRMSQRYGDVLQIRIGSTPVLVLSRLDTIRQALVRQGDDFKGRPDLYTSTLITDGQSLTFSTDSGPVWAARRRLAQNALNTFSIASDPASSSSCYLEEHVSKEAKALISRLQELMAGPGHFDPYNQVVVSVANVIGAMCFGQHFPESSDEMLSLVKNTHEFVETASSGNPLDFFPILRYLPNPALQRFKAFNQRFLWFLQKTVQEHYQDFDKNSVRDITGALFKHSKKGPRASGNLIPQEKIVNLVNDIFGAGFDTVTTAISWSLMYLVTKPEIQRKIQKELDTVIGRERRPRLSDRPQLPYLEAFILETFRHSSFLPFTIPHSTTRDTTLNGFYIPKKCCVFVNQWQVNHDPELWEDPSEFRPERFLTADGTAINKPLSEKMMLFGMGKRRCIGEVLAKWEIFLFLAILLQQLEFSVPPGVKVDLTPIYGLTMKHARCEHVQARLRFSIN

CYP2C9, sequence (P11712 whole entry): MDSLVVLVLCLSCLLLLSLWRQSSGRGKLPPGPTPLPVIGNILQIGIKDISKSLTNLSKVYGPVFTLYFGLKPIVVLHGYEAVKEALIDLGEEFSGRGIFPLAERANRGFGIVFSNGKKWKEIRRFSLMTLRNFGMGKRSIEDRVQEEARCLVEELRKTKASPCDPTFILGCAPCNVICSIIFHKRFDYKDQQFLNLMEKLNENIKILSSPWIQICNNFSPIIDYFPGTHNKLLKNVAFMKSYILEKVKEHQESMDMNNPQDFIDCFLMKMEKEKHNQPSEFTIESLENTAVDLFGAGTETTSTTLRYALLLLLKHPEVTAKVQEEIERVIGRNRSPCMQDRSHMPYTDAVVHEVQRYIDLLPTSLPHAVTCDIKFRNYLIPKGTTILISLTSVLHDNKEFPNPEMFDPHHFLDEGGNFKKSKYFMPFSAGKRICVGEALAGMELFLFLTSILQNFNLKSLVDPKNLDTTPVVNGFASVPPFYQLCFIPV
CYP3A4, sequence (P08684 whole entry): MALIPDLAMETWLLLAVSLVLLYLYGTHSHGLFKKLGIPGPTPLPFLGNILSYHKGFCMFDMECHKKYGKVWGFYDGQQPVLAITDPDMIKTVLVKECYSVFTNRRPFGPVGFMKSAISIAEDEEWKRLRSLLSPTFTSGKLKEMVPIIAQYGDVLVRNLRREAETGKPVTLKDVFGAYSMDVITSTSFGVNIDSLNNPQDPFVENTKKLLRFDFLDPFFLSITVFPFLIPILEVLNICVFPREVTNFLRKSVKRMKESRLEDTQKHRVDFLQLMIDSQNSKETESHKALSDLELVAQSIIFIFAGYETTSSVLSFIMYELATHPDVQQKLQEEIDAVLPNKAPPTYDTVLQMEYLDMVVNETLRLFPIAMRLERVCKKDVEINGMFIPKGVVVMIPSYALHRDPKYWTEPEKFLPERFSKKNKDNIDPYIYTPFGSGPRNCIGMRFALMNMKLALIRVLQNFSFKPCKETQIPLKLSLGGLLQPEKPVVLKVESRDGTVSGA
CYP2D6, sequence (P10635 whole entry): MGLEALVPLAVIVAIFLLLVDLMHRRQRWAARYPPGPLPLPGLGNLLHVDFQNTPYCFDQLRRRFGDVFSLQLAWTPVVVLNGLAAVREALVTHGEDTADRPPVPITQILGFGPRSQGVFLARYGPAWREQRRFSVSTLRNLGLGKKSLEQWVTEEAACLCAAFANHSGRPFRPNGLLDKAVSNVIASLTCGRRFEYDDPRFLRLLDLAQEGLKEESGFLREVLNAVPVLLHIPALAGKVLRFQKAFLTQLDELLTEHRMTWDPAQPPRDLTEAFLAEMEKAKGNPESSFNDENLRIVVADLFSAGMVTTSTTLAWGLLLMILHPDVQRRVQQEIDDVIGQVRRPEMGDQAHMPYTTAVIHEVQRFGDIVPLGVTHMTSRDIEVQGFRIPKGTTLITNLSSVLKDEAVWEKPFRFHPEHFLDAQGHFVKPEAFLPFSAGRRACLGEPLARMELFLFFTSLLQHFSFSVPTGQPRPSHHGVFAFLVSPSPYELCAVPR
CYP2C19, sequence (P33261 whole entry): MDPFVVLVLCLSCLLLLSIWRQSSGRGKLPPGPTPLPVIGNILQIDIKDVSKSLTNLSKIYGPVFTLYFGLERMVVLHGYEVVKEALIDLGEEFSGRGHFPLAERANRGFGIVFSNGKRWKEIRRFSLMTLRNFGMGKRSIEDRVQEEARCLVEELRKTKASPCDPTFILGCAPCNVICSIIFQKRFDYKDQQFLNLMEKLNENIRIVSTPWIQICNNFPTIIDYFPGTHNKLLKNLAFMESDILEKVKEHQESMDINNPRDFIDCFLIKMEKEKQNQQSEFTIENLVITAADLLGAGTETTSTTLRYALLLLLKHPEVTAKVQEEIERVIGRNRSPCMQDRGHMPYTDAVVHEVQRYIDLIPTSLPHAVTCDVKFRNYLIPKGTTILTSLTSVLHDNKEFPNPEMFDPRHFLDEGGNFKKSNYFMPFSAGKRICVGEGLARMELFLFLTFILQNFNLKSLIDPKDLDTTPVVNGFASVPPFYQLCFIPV

- IC50 (KB/VCR cells; 24 h): 151 µM
- IC50 (KB/VCR cells; 48 h): 4.78 µM
- IC50 (KB/VCR cells; 72 h): 1.52 µM
- IC50 (KB/VCR cells; 96 h): 1.19 µM
- IC50 (KB cells; 24 h): 2.38 µM
- IC50 (KB cells; 48 h): 0.39 µM
- IC50 (KB cells; 72 h): 0.0713 µM
- IC50 (KB cells; 96 h): 0.0351 µM
Structure (SMILES): COc1cccc2c1C(=O)c1c(O)c3c(c(O)c1C2=O)C[C@@](O)(C(=O)CO)C[C@@H]3O[C@H]1C[C@H](N)[C@H](O)[C@H](C)O1 [ADM, Adriamycin]
- apoptotic cells in heart tissues (TUNEL) compared to the control group (heart tissues): significant increase in apoptosis

Structure (SMILES): CC1(C)[C@@H](O)CC[C@]2(C)[C@H]3C[C@@H](O)[C@@H]4[C@@H]([C@@](C)(O)CCCNCc5ccccc5)CC[C@@]4(C)[C@]3(C)CC[C@@H]12 [PPD12]
- IC50 (CYP2C8): 9.57 µM
- lethal effects / tolerability of a single high dosage (Balb/c mice): did not observe any lethal effects; also recorded: well tolerated
- apoptotic cells in heart tissues (TUNEL) compared to the control group (heart tissues): no obvious difference in apoptotic cells
- IC50 (CYP2C9; CYP2C9, Diclofenac4′-hydroxylation): > 33 µM
- inhibition of CYP2C9-mediated diclofenac4′-hydroxylation (CYP2C9; at 33 µM): negligible inhibition
- oral absolute bioavailability ([1]; male SD rats, 10 mg/kg oral vs i.v.): 114.41±22.24%
- bioavailability by oral administration ([1]; mouse model (so in the source)): ~100%
- IC50 (CYP2D6): 11.8 µM
- IC50 (CYP2B6): 2.21 µM
- IC50 (CYP3A4; CYP3A4, Midazolam 1′-hydroxylation): 1.03 µM
- IC50 (CYP3A4; CYP3A4, Testosterone 6-β-hydroxylation): 8.43 µM
- IC50 (CYP2C19): 15 µM
- IC50 (CYP1A2; CYP1A2, Phenacetin 0-deethylation): > 33 µM
- inhibition of CYP1A2-mediated phenacetin 0-deethylation (CYP1A2; at 33 µM): negligible inhibition
